test: Cytotoxicity against human LTEDaro cells after 72 hrs by MTT assay; type: functional, cell-based
Method in brief: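 LTEDaro cells (long-term estrogen-deprived MCF-7aro) seeded in custom medium for 24 h, then exposed to a range of concentrations in DMSO (final ≤0.1%) for 72 h, with vehicle-matched DMSO controls. Medium then replaced with 0.5 mg/ml MTT for 2 h at 37°C in CO2 incubator; formazan dissolved in DMSO and read at 570 nm; triplicates.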

In order of falling IC50:
1. Cc1ccccc1COc1cc(NC(=O)c2ccccc2)ccc1N(C)S(C)(=O)=O  176 µM
2. Cc1ccc(C)c(COc2cc(NC(=O)Cc3ccccn3)ccc2N(C)S(C)(=O)=O)c1  174 µM
3. CS(=O)(=O)Nc1ccc([N+](=O)[O-])cc1Oc1ccccc1 [NIMESULIDE]  173 µM
4. Cc1ccccc1COc1cc(NC(=O)Cc2ccccn2)ccc1N(C)S(C)(=O)=O  93.9 µM
5. Cc1cccc(COc2cc(NC(=O)Cc3cccnc3)ccc2N(C)S(C)(=O)=O)c1  93.6 µM
6. Cc1ccccc1COc1cc(NC(=O)Cc2cccnc2)ccc1N(C)S(C)(=O)=O  71.5 µM
7. Cc1cc(C)c(COc2cc(NC(=O)Cc3ccccn3)ccc2N(C)S(C)(=O)=O)c(C)c1  51.3 µM
8. Cc1cccc(COc2cc(NC(=O)C3CCCCC3)ccc2N(C)S(C)(=O)=O)c1  44.2 µM
9. Cc1cccc(C)c1COc1cc(NC(=O)Cc2ccccn2)ccc1N(C)S(C)(=O)=O  41.4 µM
10. Cc1cccc(C)c1COc1cc(NC(=O)C2CCCCC2)ccc1N(C)S(C)(=O)=O  39.4 µM
11. Cc1ccccc1COc1cc(NC(=O)C2CCCCC2)ccc1N(C)S(C)(=O)=O  28.5 µM
12. CN(c1ccc(NC(=O)Cc2ccccn2)cc1OCc1cc(Cl)ccc1Cl)S(C)(=O)=O  23.6 µM
13. Cc1cccc(C)c1COc1cc(NC(=O)Cc2cccnc2)ccc1N(C)S(C)(=O)=O  22.5 µM
14. Cc1cccc(C)c1COc1cc(NC(=O)Cc2ccncc2)ccc1N(C)S(C)(=O)=O  19.9 µM
15. Cc1cc(C)c(COc2cc(NC(=O)C3CCCCC3)ccc2N(C)S(C)(=O)=O)c(C)c1  18.5 µM
16. Cc1cccc(C)c1COc1cc(NC(=O)c2ccccc2)ccc1N(C)S(C)(=O)=O  16.2 µM
17. Cc1cccc(COc2cc(NC(=O)Cc3ccncc3)ccc2N(C)S(C)(=O)=O)c1  16.1 µM
18. Cc1cccc(COc2cc(NC(=O)c3ccccc3)ccc2N(C)S(C)(=O)=O)c1  16.1 µM
19. CC(C)c1ccc(COc2cc(NC(=O)C3CCCCC3)ccc2N(C)S(C)(=O)=O)cc1  16.1 µM
20. Cc1cccc(COc2cc(NC(=O)Cc3ccccn3)ccc2N(C)S(C)(=O)=O)c1  14.9 µM
21. CN(c1ccc(NC(=O)Cc2cccnc2)cc1OCc1cc(Cl)ccc1Cl)S(C)(=O)=O  14.1 µM
22. Cc1cc(C)c(COc2cc(NC(=O)Cc3ccncc3)ccc2N(C)S(C)(=O)=O)c(C)c1  13.2 µM
23. CCCCCCOc1cc(NC(=O)Cc2cccnc2)ccc1N(C)S(C)(=O)=O  12.1 µM
24. CCCCCCOc1cc(NC(=O)c2ccccc2)ccc1N(C)S(C)(=O)=O  12 µM
25. Cc1ccccc1COc1cc(NC(=O)Cc2ccncc2)ccc1N(C)S(C)(=O)=O  11.8 µM
26. CC(C)c1ccc(COc2cc(NC(=O)Cc3ccncc3)ccc2N(C)S(C)(=O)=O)cc1  11.5 µM
27. CC(C)c1ccc(COc2cc(NC(=O)Cc3ccccn3)ccc2N(C)S(C)(=O)=O)cc1  11.4 µM
28. Cc1cc(C)c(COc2cc(NC(=O)Cc3cccnc3)ccc2N(C)S(C)(=O)=O)c(C)c1  10.4 µM
29. Cc1cc(C)c(COc2cc(NC(=O)c3ccccc3)ccc2N(C)S(C)(=O)=O)c(C)c1  10.3 µM
30. CCCCCCOc1cc(NC(=O)Cc2ccncc2)ccc1N(C)S(C)(=O)=O  9.56 µM
31. CC(C)c1ccc(COc2cc(NC(=O)Cc3cccnc3)ccc2N(C)S(C)(=O)=O)cc1  8.26 µM
32. CC(C)c1ccc(COc2cc(NC(=O)c3ccccc3)ccc2N(C)S(C)(=O)=O)cc1  7.93 µM
33. CCCCCCOc1cc(NC(=O)Cc2ccccn2)ccc1N(C)S(C)(=O)=O  7.68 µM
34. CN(c1ccc(NC(=O)Cc2ccncc2)cc1OCc1cc(Cl)ccc1Cl)S(C)(=O)=O  7.64 µM
35. CCCCCCOc1cc(NC(=O)C2CCCCC2)ccc1N(C)S(C)(=O)=O  6.98 µM
36. Cc1ccc(C)c(COc2cc(NC(=O)c3ccccc3)ccc2N(C)S(C)(=O)=O)c1  4.68 µM
37. Cc1ccc(C)c(COc2cc(NC(=O)Cc3ccncc3)ccc2N(C)S(C)(=O)=O)c1  2.37 µM
38. CN(c1ccc(NC(=O)c2ccccc2)cc1OCc1cc(Cl)ccc1Cl)S(C)(=O)=O  2.15 µM
39. Cc1ccc(C)c(COc2cc(NC(=O)Cc3cccnc3)ccc2N(C)S(C)(=O)=O)c1  1.69 µM
40. CN(c1ccc(NC(=O)C2CCCCC2)cc1OCc1cc(Cl)ccc1Cl)S(C)(=O)=O  1 µM

Source: ChEMBL document CHEMBL1154651, “Lead optimization of COX-2 inhibitor nimesulide analogs to overcome aromatase inhibitor resistance in breast cancer cells” (Bioorg Med Chem Lett, 2009)
